# Published values collected from several papers.
# Route: oral
SMILES,host,sample,dose,notes,bioavailability [%]
Cn1cc(-c2cc(N3CCCCS3(=O)=O)ccc2Oc2ccc(F)cc2F)c2c(F)c[nH]c2c1=O,Sprague-Dawley rat,plasma,3 mg/kg,,20 to 30
CN1CCC(COc2cnc(-c3cccc(Cn4nc(-c5cccc(C#N)c5)ccc4=O)c3)nc2)CC1,male Sprague-Dawley rat,plasma,20 mg/kg,,56
CNC(=O)c1cccc(-c2ccc([C@@H](O)[C@H]3O[C@H](CO)[C@@H](O)[C@H](O)[C@@H]3O)c(C)c2)c1,male Sprague-Dawley rat,plasma,10 mg/kg,single dose,1.95
Oc1c(-c2cccnc2)cnn1-c1ccccn1,rat,plasma,30 mg/kg,,35
CCOC(=O)[C@@]12C[C@@H]1[C@@H](n1ccc3c(NC)nc(C#Cc4ccc(Cl)s4)nc31)[C@H](O)[C@@H]2O,male Sprague-Dawley rat,plasma,3 mg/kg,,92.3
C=CC(=O)Nc1cc(Nc2nccc(Nc3cc(Cl)c(F)cc3C(C)(C)O)n2)c(OC)cc1N1CC[C@@H](N(C)C)C1,Wistar rat,plasma,3 mg/kg,,39.6
COc1ccc2c(=O)oc3c(OC)cc(CC(O)CN(C)C)c4c(=O)oc1c2c34 (centres unmarked),rat,plasma,,,~37
N#C[C@]1(CO)O[C@@H](n2cnc3c(=O)[nH]c(N)nc32)C[C@@H]1O,male Sprague-Dawley rat,plasma,1 mg/kg,,~70
COCCOc1cc(CC2CCN(CCc3ccc4c(c3)C(=O)CCO4)CC2)ccc1Br.O=S(=O)(O)c1ccccc1,male rat,plasma,10 mg/kg,,7.3
Oc1c(-n2ccnn2)cnn1-c1cc(N2CCOCC2)ncn1,male rat,plasma,5 mg/kg,,34
CCc1cc(OC)c2nccc(N3CCc4c(cc(Cn5ccnc5)cc4-c4cn(C)nc4C(F)(F)F)C3=O)c2c1,male Sprague-Dawley rat,plasma,50 mg/kg,,65
Cl.Clc1ccc2c(c1)nc(N1CCNCC1)n2Cc1ccccc1,rat,plasma,5 mg/kg,,42
CC(C)(O)[C@H]1CC[C@H](Nc2ccc3ncc(-c4cccc(C(F)(F)F)c4)n3n2)CC1,female Sprague-Dawley rat,plasma,40 mg/kg,,39
Cc1cn(-c2cc(NC(=O)c3cccc(-c4ccc5nc(NC(=O)C6CC6)sc5n4)c3)cc(C(F)(F)F)c2)cn1,rat,serum,2 mg/kg,,4.7
COCCOC(=O)C1=C(C)NC(C)=C(C(=O)OC(C)C)C1c1cccc([N+](=O)[O-])c1 (centres unmarked),male Sprague-Dawley rat,plasma,12 mg/kg,,21.9
N#Cc1ccc(-c2ccc(C[C@@H](C#N)NC(=O)[C@@H]3CCCCN3)cc2)cc1,Sprague-Dawley rat,plasma,3 mg/kg,,80
COc1nc2[nH]c(C(F)(F)F)nc2nc1Nc1ccc(OC(F)(F)F)cc1F,Sprague-Dawley rat,serum,5 mg/kg,,100
